Data: ChEMBL document CHEMBL2169805, “The discovery of CCR3/H1 dual antagonists with reduced hERG risk” (Bioorg Med Chem Lett, 2012)
In brackets after ≈: the same amount, converted by molar mass.

Key:
[1] = target: T1, C-C chemokine receptor type 3 (Homo sapiens, UniProt P51677); experiment: Binding affinity to human CCR3 receptor expressed in CHOK1 cells by radioligand displacement assay; format: cell-based, CHO-K1
T1 sequence (P51677 whole entry): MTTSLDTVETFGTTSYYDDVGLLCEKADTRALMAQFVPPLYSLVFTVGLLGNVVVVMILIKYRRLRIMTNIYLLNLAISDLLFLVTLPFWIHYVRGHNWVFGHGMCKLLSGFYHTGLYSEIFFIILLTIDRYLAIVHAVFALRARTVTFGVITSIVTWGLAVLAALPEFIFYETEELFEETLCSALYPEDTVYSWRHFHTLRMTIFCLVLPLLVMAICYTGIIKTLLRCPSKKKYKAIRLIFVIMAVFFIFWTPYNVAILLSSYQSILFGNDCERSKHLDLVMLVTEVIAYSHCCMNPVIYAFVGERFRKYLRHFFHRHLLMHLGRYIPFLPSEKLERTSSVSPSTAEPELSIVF

[2] = Volume of distribution at steady state in Sprague-Dawley rat at 1 mg/kg, iv; format: ADME, organism-based; parameters: dose 1 mg/kg, route intravenous; conditions: in vivo, read-out: Vdss
Summary of the method: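 Male Sprague-Dawley rats given a single iv dose, nominal 1 mg/kg, […] in DMA:PEG400:H2O (2:2:1).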

[3] = target: T2, Voltage-gated inwardly rectifying potassium channel KCNH2 (Homo sapiens, UniProt Q12809); experiment: Inhibition of human ERG expressed in CHO cells by IonworksHT assay; format: cell-based
T2 sequence (Q12809 whole entry): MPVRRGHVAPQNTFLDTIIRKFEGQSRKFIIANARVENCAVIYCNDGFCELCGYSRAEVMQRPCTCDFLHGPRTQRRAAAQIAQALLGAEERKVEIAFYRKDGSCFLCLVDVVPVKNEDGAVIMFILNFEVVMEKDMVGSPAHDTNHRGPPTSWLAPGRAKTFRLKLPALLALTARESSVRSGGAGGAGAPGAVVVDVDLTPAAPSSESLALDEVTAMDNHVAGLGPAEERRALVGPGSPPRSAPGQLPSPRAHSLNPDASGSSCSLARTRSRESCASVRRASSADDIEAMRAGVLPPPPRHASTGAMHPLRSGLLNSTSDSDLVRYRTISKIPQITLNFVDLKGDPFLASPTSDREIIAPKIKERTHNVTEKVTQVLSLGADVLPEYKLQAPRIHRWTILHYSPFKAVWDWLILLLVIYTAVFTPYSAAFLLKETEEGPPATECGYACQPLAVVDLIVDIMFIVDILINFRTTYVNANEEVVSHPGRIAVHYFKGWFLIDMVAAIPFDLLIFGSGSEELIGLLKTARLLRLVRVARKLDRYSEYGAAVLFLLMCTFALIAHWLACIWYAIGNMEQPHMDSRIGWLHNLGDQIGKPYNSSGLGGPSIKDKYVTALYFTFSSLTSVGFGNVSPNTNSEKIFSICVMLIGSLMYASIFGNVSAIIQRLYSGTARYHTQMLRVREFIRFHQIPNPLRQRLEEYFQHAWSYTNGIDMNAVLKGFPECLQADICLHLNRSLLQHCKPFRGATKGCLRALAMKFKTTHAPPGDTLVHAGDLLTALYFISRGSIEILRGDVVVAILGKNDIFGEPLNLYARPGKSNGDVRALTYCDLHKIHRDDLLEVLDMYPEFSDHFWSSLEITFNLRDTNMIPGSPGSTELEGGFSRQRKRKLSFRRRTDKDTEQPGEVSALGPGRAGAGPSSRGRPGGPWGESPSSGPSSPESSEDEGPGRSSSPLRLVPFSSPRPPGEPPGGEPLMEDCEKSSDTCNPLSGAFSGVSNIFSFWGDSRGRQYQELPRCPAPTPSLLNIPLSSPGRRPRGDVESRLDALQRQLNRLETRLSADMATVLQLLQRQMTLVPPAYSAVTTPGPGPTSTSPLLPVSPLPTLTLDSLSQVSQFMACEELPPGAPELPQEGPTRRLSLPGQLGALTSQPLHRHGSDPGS

[4] = Oral bioavailability in Sprague-Dawley rat at 1 mg/kg administered using 0.1%tween-1%CMC as vehicle; format: ADME, organism-based; conditions: in vivo
Histamine H1 receptor = Histamine H1 receptor (Homo sapiens, UniProt P35367); experiment: Displacement of [3H]pyrilamine from human H1 receptor expressed in CHOK1 cells; format: cell-based, CHO-K1
Chain of Histamine H1 receptor (P35367 whole entry): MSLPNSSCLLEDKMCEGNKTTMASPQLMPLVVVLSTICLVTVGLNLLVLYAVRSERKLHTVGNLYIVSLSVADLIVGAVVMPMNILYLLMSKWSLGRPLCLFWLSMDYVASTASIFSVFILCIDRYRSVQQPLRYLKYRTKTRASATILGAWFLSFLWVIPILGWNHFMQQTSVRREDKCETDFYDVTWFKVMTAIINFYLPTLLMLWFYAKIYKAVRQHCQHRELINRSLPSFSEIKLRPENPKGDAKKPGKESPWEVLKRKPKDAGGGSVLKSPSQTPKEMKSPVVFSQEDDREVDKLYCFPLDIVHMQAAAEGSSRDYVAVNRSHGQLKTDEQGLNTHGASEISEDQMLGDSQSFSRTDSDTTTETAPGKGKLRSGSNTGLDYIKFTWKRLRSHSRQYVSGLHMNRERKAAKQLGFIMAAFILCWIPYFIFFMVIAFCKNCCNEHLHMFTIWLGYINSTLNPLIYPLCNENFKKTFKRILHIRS

[5] = Oral bioavailability in dog at 1 mg/kg administered using 0.1%tween-1%CMC as vehicle; format: ADME, organism-based, Canis lupus familiaris; conditions: in vivo
[6] = Solubility of the compound at pH 7.4; format: physicochemical; conditions: buffer
[7] = target: T2, Voltage-gated inwardly rectifying potassium channel KCNH2
[8] = Half life in Sprague-Dawley rat at 1 mg/kg, iv; format: ADME, organism-based; parameters: dose 1 mg/kg, route intravenous; conditions: in vivo
[9] = Clearance in Sprague-Dawley rat at 1 mg/kg, iv; format: ADME, organism-based; parameters: dose 1 mg/kg, route intravenous; conditions: in vivo
[10] = Oral bioavailability in rat; format: ADME, organism-based; conditions: in vivo
hERG (KCNH2) = hERG (KCNH2) (Homo sapiens, UniProt Q12809); experiment: Inhibition of human ERG expressed in HEK293 cells at 10 uM by electrophysiological ion flux assay; format: cell-based; conditions: HEK293 cells expressing human ERG
Chain of hERG (KCNH2) (Q12809 whole entry): as the sequence (Q12809 whole entry) above

[11] = Oral bioavailability in Sprague-Dawley rat at 1 mg/kg administered using cyclodextrin-meglumine as vehicle; format: ADME, organism-based; conditions: in vivo

| SMILES | Ki [1] | Ki (Histamine H1 receptor) | also measured |
| --- | --- | --- | --- |
| Cc1c(Cl)ccc(OC2CCN(C3CCN(C(=O)NS(=O)(=O)c4ccc(N(C)C)cc4)CC3)CC2)c1Cl | 3.16 nM | – | Vd [2]: 2.3 L/kg; IC50 [3]: > 20000 nM; bioavailability [4]: 82% |
| Cc1ccc(C(=O)N2CCC(N3CC[C@H](Oc4ccc(Cl)c(C)c4Cl)C[C@@H]3C(=O)O)CC2)cc1 | 631 nM | > 6310 nM | – |
| Cc1ccc(S(=O)(=O)NC(=O)N2CCC(N3CCC(Oc4ccc(Cl)c(C)c4Cl)CC3)CC2)cc1 | 0.631 nM | 20 nM | – |
| COc1ccc(C(=O)NCCN2CCN(Cc3ccc(Cl)c(Cl)c3)CC2)cc1Cl | 5010 nM | – | – |
| Cc1ccc(S(=O)(=O)N(C)C(=O)N2CCC(N3CCC(Oc4ccc(Cl)c(Cl)c4)CC3)CC2)cc1 | 100 nM | 2.51 nM | IC50 [3]: 316 nM |
| CN(C)c1ccc(S(=O)(=O)NC(=O)N2CCC(N3CCC(Oc4ccc(Cl)c(Cl)c4)CC3)CC2)cc1 | 50.1 nM | 20 nM | – |
| Cc1ccc(S(=O)(=O)[N-]C(=O)N2CCC(N3CCC(Oc4ccc(Cl)c(Cl)c4)CC3)CC2)cc1.[Na+] | – | – | bioavailability [5]: 97%; solubility [6]: 0.26 µM; bioavailability [4]: 15% |
| Cc1ccc(S(=O)(=O)NC(=O)N2CCC(N3CCC(Oc4ccc(Cl)cc4C)CC3)CC2)cc1 | 7.94 nM | 25.1 nM | IC50 [7]: > 10000 nM; half-life [8]: 0.9 h; Vd [2]: 1.4 L/kg; clearance [9]: 27 mL/min/kg; bioavailability [4]: 6% |
| Cc1ccc(S(=O)(=O)NC(=O)N2CCC(N3CCC(Oc4ccc(F)c(F)c4)CC3)CC2)cc1 | 631 nM | 1000 nM | – |
| CN(C)c1ccccc1S(=O)(=O)NC(=O)N1CCC(N2CCC(Oc3ccc(Cl)c(Cl)c3)CC2)CC1 | 31.6 nM | 25.1 nM | – |
| Cc1ccc(S(=O)(=O)NC(=O)N2CCC(N3CCC(Oc4ccc(Cl)cc4)CC3)CC2)cc1 | 126 nM | 126 nM | – |
| Cc1ccc(S(=O)(=O)NC(=O)N2CCC(N3CCC(Oc4ccc(Cl)cc4Cl)CC3)CC2)cc1 | 25.1 nM | 15.8 nM | – |
| Cc1c(Cl)ccc(OC2CCN(C3CCN(S(=O)(=O)NC(=O)c4ccccc4)CC3)CC2)c1Cl | 12.6 nM | 25.1 nM | IC50 [7]: 3980 nM; half-life [8]: 1.6 h; Vd [2]: 0.9 L/kg; clearance [9]: 17 mL/min/kg; bioavailability [4]: 18% |
| Cc1c(Cl)ccc(OC2CCN(C3CCN(C(=O)c4cccc(S(C)(=O)=O)c4)CC3)CC2)c1Cl | 5.01 nM | 25.1 nM | – |
| COc1cccc(C(=O)NCCN2CCC(Oc3ccc(Cl)c(Cl)c3)CC2)c1 | 100 nM | – | half-life [8]: 1.8 h |
| Cc1ccc(C(=O)N2CCC(N3CC[C@@H](Oc4ccc(Cl)c(C)c4Cl)C[C@H]3C(=O)O)CC2)cc1 | 2510 nM | > 5010 nM | – |
| COc1ccc(S(=O)(=O)NC(=O)N2CCC(N3CCC(Oc4ccc(Cl)c(Cl)c4)CC3)CC2)cc1 | 39.8 nM | 20 nM | bioavailability [4]: 4% |
| Cc1ccc(S(=O)(=O)NC(=O)N2CCC(N3CCC(Oc4ccc(Cl)c(Cl)c4)CC3)CC2)cc1 | – | – | bioavailability [5]: 19%; half-life [8]: 2.7 h; Vd [2]: 2.7 L/kg; bioavailability [11]: 44%; clearance [9]: 20 mL/min/kg; bioavailability [4]: 18% |
| O=C(O)CCCCn1nnc(-c2ccc(C(=O)N3CCC(N4CCC(Oc5ccc(Cl)c(Cl)c5)CC4)CC3)cc2)n1 | 398 nM | 39.8 nM | – |

Continued, in another order:

| Ki [1] | Ki (Histamine H1 receptor) | SMILES | also measured |
| --- | --- | --- | --- |
| 126 nM | 31.6 nM | Cc1cccc(S(=O)(=O)NC(=O)N2CCC(N3CCC(Oc4ccc(Cl)c(Cl)c4)CC3)CC2)c1 | – |
| 501 nM | 15.8 nM | O=C(O)CCNc1ccccc1C(=O)N1CCC(N2CCC(Oc3ccc(Cl)c(Cl)c3)CC2)CC1 | – |
| 398 nM | 200 nM | CS(=O)(=O)c1cccc(C(=O)N2CC[C@@H](N3CCC(Oc4ccc(Cl)c(Cl)c4)CC3)[C@H](C(=O)O)C2)c1 | – |
| 31.6 nM | 50.1 nM | O=C(NS(=O)(=O)c1ccc(F)cc1)N1CCC(N2CCC(Oc3ccc(Cl)c(Cl)c3)CC2)CC1 | – |
| 50.1 nM | 7.94 nM | CS(=O)(=O)c1cccc(C(=O)N2CCC(N3CCC(Oc4ccc(Cl)c(Cl)c4)CC3)CC2)c1 | solubility [6]: 0.017 µM (≈ 8.7 ng/mL); half-life [8]: 6.9 h; bioavailability [10]: 50% |
| 5.01 nM | 50.1 nM | O=C(NS(=O)(=O)c1ccccc1Cl)N1CCC(N2CCC(Oc3ccc(Cl)c(Cl)c3)CC2)CC1 | – |
| 316 nM | 15.8 nM | O=C(c1ccc(-c2nc(=O)o[nH]2)cc1)N1CCC(N2CCC(Oc3ccc(Cl)c(Cl)c3)CC2)CC1 | – |
| 100 nM | 20 nM | N#Cc1cccc(S(=O)(=O)NC(=O)N2CCC(N3CCC(Oc4ccc(Cl)c(Cl)c4)CC3)CC2)c1 | – |
| 20 nM | 50.1 nM | Cc1ccccc1S(=O)(=O)NC(=O)N1CCC(N2CCC(Oc3ccc(Cl)c(Cl)c3)CC2)CC1 | IC50 [7]: > 10000 nM; Vd [2]: 2.7 L/kg; bioavailability [4]: 8% |
| 79.4 nM | 79.4 nM | O=C(O)CCCS(=O)(=O)c1cccc(C(=O)N2CCC(N3CCC(Oc4ccc(Cl)c(Cl)c4)CC3)CC2)c1 | – |
| 25.1 nM | 20 nM | COc1ccccc1S(=O)(=O)NC(=O)N1CCC(N2CCC(Oc3ccc(Cl)c(Cl)c3)CC2)CC1 | – |
| 10 nM | 25.1 nM | O=C(c1c[nH]c(=O)c2ccccc12)N1CCC(N2CCC(Oc3ccc(Cl)c(Cl)c3)CC2)CC1 | half-life [8]: 4.2 h; bioavailability [10]: 50% |
| 79.4 nM | 100 nM | O=C(NS(=O)(=O)N1CCC(N2CCC(Oc3ccc(Cl)c(Cl)c3)CC2)CC1)c1ccccc1 | Vd [2]: 0.5 L/kg; bioavailability [4]: 100% |
| 7.94 nM | 20 nM | O=C(NS(=O)(=O)c1ccc(Cl)cc1)N1CCC(N2CCC(Oc3ccc(Cl)c(Cl)c3)CC2)CC1 | – |
| 31.6 nM | 39.8 nM | O=C(NS(=O)(=O)c1cccc(C(F)(F)F)c1)N1CCC(N2CCC(Oc3ccc(Cl)c(Cl)c3)CC2)CC1 | – |
| 15.8 nM | 31.6 nM | O=C(NS(=O)(=O)c1ccccc1)N1CCC(N2CCC(Oc3ccc(Cl)c(Cl)c3)CC2)CC1 | IC50 [7]: 10000 nM |
| 251 nM | 100 nM | O=C(O)COc1cccc(C(=O)N2CCC(N3CCC(Oc4ccc(Cl)c(Cl)c4)CC3)CC2)c1 | inhibition at 10 µM (hERG (KCNH2)): 15% |
| 200 nM | 126 nM | O=C(O)c1cccc(C(=O)N2CCC(N3CCC(Oc4ccc(Cl)c(Cl)c4)CC3)CC2)c1 | IC50 [7]: > 10000 nM |
| 6.31 nM | 7.94 nM | O=C(NS(=O)(=O)c1cccc(Cl)c1)N1CCC(N2CCC(Oc3ccc(Cl)c(Cl)c3)CC2)CC1 | – |
| 251 nM | 25.1 nM | O=C(O)c1ccccc1C(=O)N1CCC(N2CCC(Oc3ccc(Cl)c(Cl)c3)CC2)CC1 | – |
| 158 nM | 50.1 nM | O=C(NS(=O)(=O)Cc1ccccc1)N1CCC(N2CCC(Oc3ccc(Cl)c(Cl)c3)CC2)CC1 | – |
| 200 nM | 31.6 nM | O=C(c1ccc(-c2nn[nH]n2)cc1)N1CCC(N2CCC(Oc3ccc(Cl)c(Cl)c3)CC2)CC1 | – |
